Source: PubChem
SR-BI DiI inh = blocks mouse SR-BI lipid uptake from DiI-HDL; 320,000 compounds, 0.96% hits; ldlA[mSR-BI] CHO cells, DiI-HDL uptake fluorescence, 3 h; inhibition, % at 12.5 µM; Q61009;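 active = mean replicate inhibition of at least 70% and a set share of replicates each scoring 70 or more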;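 note: 0% = median of neutral control wells and 100% = median of positive control wells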
Target sequence (Q61009 whole entry, looked up): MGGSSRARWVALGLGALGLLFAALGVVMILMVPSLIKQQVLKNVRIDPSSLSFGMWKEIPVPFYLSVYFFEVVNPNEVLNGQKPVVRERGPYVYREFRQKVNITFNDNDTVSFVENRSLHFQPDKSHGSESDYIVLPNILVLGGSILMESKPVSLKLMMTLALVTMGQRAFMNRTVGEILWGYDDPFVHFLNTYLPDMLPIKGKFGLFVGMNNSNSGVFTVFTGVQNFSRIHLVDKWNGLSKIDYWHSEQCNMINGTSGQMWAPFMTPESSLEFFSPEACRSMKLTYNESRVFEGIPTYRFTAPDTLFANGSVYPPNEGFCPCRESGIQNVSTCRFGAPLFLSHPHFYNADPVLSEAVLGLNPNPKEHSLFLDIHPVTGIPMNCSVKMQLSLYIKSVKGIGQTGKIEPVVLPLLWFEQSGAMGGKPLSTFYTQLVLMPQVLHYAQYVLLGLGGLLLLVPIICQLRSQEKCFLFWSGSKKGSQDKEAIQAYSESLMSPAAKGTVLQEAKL
CaV13 ICDI inh = Primary screen for inhibitors of IQ motif and Ca2+-dependent inactivation inhibitor domain binding in CACNA1D, Förster resonance energy transfer in living cells, …. HEK cells, CFP/YFP FRET ICDI-IQ, plate reader, 10 min; percent FRET-ratio fall versus neutral wells. inhibition, % at 12.3 µM. 340,000 compounds, 0.098% hits. AID 743397;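 active = mean replicate inhibition of at least 30% and at least 1% of replicates passing that level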;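 note: 0% = median of the neutral control wells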
FN deposit inh = fibronectin deposition inhibition. AH1F fibroblasts, Alexa488-fibronectin deposition fluorescence, overnight. inhibition, % at 12.6 µM. 350,000 compounds, 0.086% hits;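 active = mean inhibition across replicates of 30% or more, regardless of how many single replicates reach that level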;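 note: positive control wells lacked labelled fibronectin entirely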
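test system = AH1F fibroblasts assembling fluorescent fibronectin matrix | quantity = 10000 AH1F cells per well | buffer or medium = DMEM plus 2% serum, read in PBS | doses = single dose, pinned | incubation = 1 h cell attachment, overnight exposure to compound and label | detection = fluorescence at 485 nm excitation, 525 nm emission | read-out basis = inhibition from reduced deposited-fibronectin fluorescence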
Efflux pump mplx = blocks antifungal efflux pumps in multiplex yeast assay; 330,000 compounds, 0.44% hits; inhibition, % at 10 µM; AID 485275; S. cerevisiae Candida pump triplex, Nile Red efflux;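 active = plate passing quality check with inhibition over a set limit, or well fluorescence over plate mean plus 4 SD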;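 note: Nile Red retained in pooled yeast measured as flow cytometry median fluorescence; 0% = buffer negative control and 100% = Enniatin B positive control; higher means more Nile Red kept so more efflux inhibition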
SR-BI uptake up = SR-BI HDL lipid transfer activation | activation, % at 12.5 µM | 320,000 compounds, 0.096% hits | CHO ldlA[mSR-BI] cells, DiI-HDL uptake fluorescence, 3 h; 100 = double the neutral-control signal;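 active = mean replicate activation of at least 60% and every replicate at or above 60%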;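 note: 0% = median plate neutral-control signal and 100% = twice that signal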
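System: CHO ldlA[mSR-BI] cells / Medium: HEPES-buffered (25 mM, pH 7.4) F12 plus 0.5% BSA / Probe or stimulus: labelled HDL, 10 µg/mL / Doses: single compound concentration, delivered by pin transfer / Schedule: 3 h, 37 °C / Measured by: DiI fluorescence, bottom read / Measure: cell-associated DiI fluorescence as measure of HDL uptake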
An asterisk follows results filed as active; i = inactive; ? = inconclusive; · = not tested or not shown; + = active, no number. An excerpt weighted towards active compounds, which were near 1.2% of everything screened.

SMILES	SR-BI DiI inh	CaV13 ICDI inh	FN deposit inh	Efflux pump mplx	SR-BI uptake up
S=C1Cc2ccccc2N1	97*	-3	3	·	-97
COc1ccc(NC(=O)C(C)Sc2nnc(C3CC3)n2C2CC2)cc1 (configuration not stated)	-21	-6	-4	0	21
COC(=O)c1cc(NC(=O)c2cccc(F)c2)cc(C(=O)OC)c1	78*	-3	0	0	-78
C=CC[C@@H]1C=C(C)C[C@H](C)C[C@H](OC)[C@H]2O[C@@](O)(C(=O)C(=O)N3CCCC[C@H]3C(=O)O[C@H](/C(C)=C/[C@@H]3CC[C@@H](O)[C@H](OC)C3)[C@H](C)[C@@H](O)CC1=O)[C@H](C)C[C@@H]2OC	·	·	·	1.1*	·
CC(=O)c1cccc(NC(=S)NCCc2ccc(Cl)cc2)c1	76*	2	-10	0	-76
CN(C)CC(=O)Nc1ccc2c(c1)[C@H]1C[C@H](CC(=O)N(C)C)O[C@@H](CO)[C@H]1O2	·	·	3	·	·
Cc1ccc2c(c1)/C(=N/OS(=O)(=O)c1ccccc1)CCS2	-13	·	8	0	13
CCCC#Cc1ccc2c(c1)O[C@@H](CN(C)C(=O)Nc1ccccc1F)[C@H](C)CN([C@H](C)CO)S2(=O)=O	·	·	5	·	·
COc1ccc(Br)cc1/C=N/NC(=O)CNC(=O)/C=C/c1ccccc1	63	·	·	0	-63
C[C@@H](NC(=O)C[C@H]1C=C[C@@H](NC(=O)Cc2ccccn2)[C@@H](CO)O1)c1ccccc1	·	·	4	·	·
CN(CCCS(=O)(=O)[O-])c1ccc(/C=C/c2ccc3ccccc3[n+]2C)cc1	-2	-4	-1	0	2
O=C(NC(=S)NNC(=O)c1ccccc1O)c1cccnc1	124*	-8	14	0	-124
C[C@H]1CCCCO[C@H](CN(C)C(=O)c2ccncc2)[C@@H](C)CN([C@@H](C)CO)C(=O)c2cc(NS(=O)(=O)c3ccc(F)cc3)ccc2O1	·	·	0	·	·
COc1ccccc1-c1cc(C(=O)NC2CCN(C)CC2)c2ccc(Cl)c(C)c2n1	-4	-5	-2	1.6*	4
CCN(CC)c1ccc(/C=N/NC(=O)c2cccc(S(=O)(=O)N3CCOCC3)c2)c(O)c1	114*	-22	11	0	-114
O=C(COC(=O)/C=C/c1ccc(Cl)cc1)NCCC1=CCCCC1	-14	-3	32*	0	14
CC(C)NC(=O)NCC[C@@H]1CC[C@H](NC(=O)CN(C)C)[C@H](CO)O1	·	·	6	·	·
CC(=O)Nc1ccc2c(c1)CC(=O)N(C)C[C@@H](C)[C@H](CN(C)C)O2	·	·	8	·	·
O=C1/C(=C\c2ccc(O)c(O)c2)SC(=S)N1Cc1ccccc1	83*	-8	12	1	-83
CCC(C)n1c(=N)c(C#N)cc2c(=O)n3cccc(C)c3nc21 (configuration not stated)	-16	+	10	0	16
COc1cc(/C=N/NC(=O)c2ccc(N(C)S(=O)(=O)c3ccccc3)cc2)cc(OC)c1OC	49	-5	6	0	-49
Cc1nc(N2CCCCC2)sc1C(=O)c1ccc(SCCO)c([N+](=O)[O-])c1	78*	1	-3	0	-78
O=C(c1ccc(Cl)cc1)N1N=CCC1(O)c1ccc(Cl)cc1 (configuration not stated)	88*	-4	-1	0	-88
C[C@H](CO)N1C[C@H](C)[C@H](CN(C)C(=O)Nc2ccccc2)Oc2ncc(C3=CCCCC3)cc2C1=O	·	·	-7	·	·
O=S(=O)(NCCN1CCCC1)c1ccc(Br)cc1	-62	-3	3	0	62*
SMILES	SR-BI DiI inh	CaV13 ICDI inh	FN deposit inh	Efflux pump mplx	SR-BI uptake up
CCOC(=O)c1sc(NC(=O)c2cccc(S(=O)(=O)N3CCc4ccccc43)c2)c(C#N)c1C	76*	-7	1	0	-76
O=C(N/N=C/c1ccc(O)cc1O)c1ccc(CN2C(=O)c3cccc4cccc2c34)cc1	124*	-5	-7	0	-124
CCOc1cc(/C=N/NC(=O)c2ccc(N(C)S(=O)(=O)c3ccccc3)cc2)ccc1OC	73*	-5	-2	0	-73
C/C=C/c1cnc2c(c1)C(=O)N([C@H](C)CO)C[C@H](C)[C@H](CN(C)C(=O)C1CCC1)O2	·	·	-6	·	·
Cn1cc(C=O)c2cc(F)ccc21	0	3	13	0	0
COc1ccc(NC(=O)c2cc(-c3ccccn3)nc3ccccc23)c(OC)c1	55	-5	10	0	-55
CC(C)CN(C(=O)COC(=O)c1ccccc1NCc1ccco1)c1c(N)n(Cc2ccccc2)c(=O)[nH]c1=O	27	-7	1	0	-27
O=[N+]([O-])c1ccc(NN=Cc2ccccc2O)nc1	88*	-12	·	·	-88
CCOc1ccccc1NC(=O)Nc1ccsc1C(=O)OC	79*	·	·	0	-79
COc1ccccc1C#Cc1ccc2c(c1)[C@@H]1[C@@H](CCN1S(=O)(=O)c1ccc(F)cc1)[C@@H](CO)N2	·	·	9	·	·
CN1C(=O)CC(C(=O)Nc2ccccc2F)SC1=Nc1ccc2c(c1)OCO2 (configuration not stated)	73*	-7	·	0	-73
C[C@@H]1CN([C@H](C)CO)C(=O)CCCn2cc(nn2)CO[C@@H]1CN(C)C(=O)Nc1ccc(C(F)(F)F)cc1	·	·	-6	·	·
CCOc1ccc(NC(=O)CN(C)C(=O)c2cc([N+](=O)[O-])ccc2Sc2ccccc2)cc1OCC	77*	-6	-9	·	-77
Cc1ccc(OCC(=O)Nc2ccc(N3CCCC3)cc2)cc1C	?	-6	-7	0	-71
CC(C)(C)[S@@](=O)N1Cc2cc(C(=O)N3CCOCC3)nc(-c3cccc(C4=CCCC4)c3)c2[C@H]1CCO	·	·	2	·	·
Cc1ccc(F)cc1NC(=O)CSc1nc(Nc2ccccc2)nc(N2CCOCC2)n1	65	-7	8	0	-65
Cn1cccc1C(=O)NC(=O)COC(=O)c1cc(S(=O)(=O)N2CCCCC2)ccc1Cl	81*	1	-2	0	-81
CCN1/C(=C/C=C/c2oc3ccc(-c4ccccc4)cc3[n+]2CC)Oc2ccc(-c3ccccc3)cc21	23	-148	i	+	-23
COc1ccc([N+](=O)[O-])cc1NS(=O)(=O)c1ccc(C(=O)N2CCCC2)cc1	-2	-2	34*	0	2
COc1ccccc1Nc1cc(C(=O)NC2CCCC2)c2ccccc2n1	66	-3	-5	0	-66
COc1cc(C(=O)Nc2nccs2)ccc1OCc1c(C)noc1C	76*	-9	·	0	-76
COc1ccccc1NC(=O)Cc1csc(NC(=S)Nc2ccccc2)n1	20	-5	-6	0	-20
COCC(=O)Nc1ccc2c(c1)C(=O)N(C)C[C@@H](OC)[C@H](C)CN(C(=O)CN1CCOCC1)[C@H](C)CO2	·	·	-3	·	·
O=C(/C=C/c1ccccc1Cl)NCCc1ccc(F)cc1	4	-19	1	1	-4
N#Cc1c([N+](=O)[O-])cc([N+](=O)[O-])cc1S(=O)(=O)Cc1ccccc1	40	-7	45*	0	-40
COC(=O)c1[nH]c2cc(C)ccc2c1NC(=O)CN1CCN(c2ccccc2OC)CC1	76*	·	·	0	-76
COc1cc(NC(=O)c2ccc3c(c2)OCO3)c2ncccc2c1	78*	·	·	0	-78
